Measurements from ChEMBL document CHEMBL1144782, “Isoindolo[2,1-a]quinoxaline derivatives, novel potent antitumor agents with dual inhibition of tubulin polymerization and topoisomerase I” (2008).
Active and inactive are the calls of the source. The rule behind the calls is not given here.

Assays:
Jurkat [1] = test: Cell cycle arrest in human Jurkat cells assessed as accumulation at G1 phase at 125 nM after 24 hrs by flow cytometry; type: functional
Procedure, shortened: (§1)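 Exponentially growing Jurkat cells (5 × 105) were exposed to compound for 24 h. Cells were then fixed in ice-cold 70% ethanol, lysed with RNase A-containing buffer and stained with propidium iodide. DNA-content histograms from flow cytometry gave G1, S and G2/M fractions.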

Jurkat [2] = test: Cell cycle arrest in human Jurkat cells assessed as accumulation at G2/M phase at 62.5 nM after 24 hrs by flow cytometry; type: functional; procedure, shortened: as §1
Salmonidae = test: Binding affinity to salmon testes DNA by spectrophotometric titration method
Procedure, shortened: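 Absorption titration of salmon testes DNA into a constant drug concentration at varying [drug]/[DNA] ratios. ETN buffer (10 mM Tris, 1 mM EDTA, 10 mM NaCl), pH 7.0, 25 °C. Scatchard isotherms were fitted to the McGhee–von Hippel model for intrinsic binding constant and site size.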

Jurkat [3] = test: Cell cycle arrest in human Jurkat cells assessed as accumulation at G1 phase at 500 nM after 24 hrs by flow cytometry; type: functional; procedure, shortened: as §1
Jurkat [4] = test: Effect on mitochondrial membrane potential depolarization in human Jurkat cells after 24 hrs by flow cytometry; type: functional, cell-based
Procedure, shortened: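 Jurkat cells after 24 h exposure were loaded with JC-1 (1 µM in HBSS) for 10 min at 37 °C, washed and analyzed by flow cytometry. The percentage of cells with low mitochondrial potential was recorded.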

Tubulin (Sus scrofa) = Tubulin (Sus scrofa) (UniProt P02554+P02550); test: Inhibition of pig brain tubulin polymerization at 5 uM
Chain of Tubulin (Sus scrofa) (P02550 whole entry, looked up): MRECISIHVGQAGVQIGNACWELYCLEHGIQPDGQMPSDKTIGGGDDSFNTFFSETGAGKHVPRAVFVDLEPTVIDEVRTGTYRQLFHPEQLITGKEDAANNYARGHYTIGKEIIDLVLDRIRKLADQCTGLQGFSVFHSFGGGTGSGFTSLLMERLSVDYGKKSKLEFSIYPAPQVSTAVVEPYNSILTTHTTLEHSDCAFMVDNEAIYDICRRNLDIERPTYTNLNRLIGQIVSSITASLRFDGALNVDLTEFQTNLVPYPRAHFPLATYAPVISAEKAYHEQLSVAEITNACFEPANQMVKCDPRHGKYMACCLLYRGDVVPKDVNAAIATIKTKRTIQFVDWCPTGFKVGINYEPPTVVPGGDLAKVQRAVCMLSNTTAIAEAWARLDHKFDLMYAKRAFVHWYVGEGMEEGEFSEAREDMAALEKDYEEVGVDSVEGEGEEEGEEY
Chain of Tubulin (Sus scrofa) (P02554 whole entry, looked up): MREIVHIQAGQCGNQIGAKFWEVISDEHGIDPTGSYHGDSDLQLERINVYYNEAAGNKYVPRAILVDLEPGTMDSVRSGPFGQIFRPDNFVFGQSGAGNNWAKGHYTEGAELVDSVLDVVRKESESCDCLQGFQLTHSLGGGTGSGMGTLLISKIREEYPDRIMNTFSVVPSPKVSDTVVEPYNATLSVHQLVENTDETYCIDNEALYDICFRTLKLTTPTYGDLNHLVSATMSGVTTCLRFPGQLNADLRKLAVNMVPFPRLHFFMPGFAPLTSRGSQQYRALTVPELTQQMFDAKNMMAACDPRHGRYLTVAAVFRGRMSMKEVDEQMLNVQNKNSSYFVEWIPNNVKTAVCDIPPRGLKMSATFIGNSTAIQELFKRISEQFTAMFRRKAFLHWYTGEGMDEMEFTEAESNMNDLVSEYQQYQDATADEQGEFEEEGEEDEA

[5] = biological target: DNA topoisomerase 1 (Homo sapiens) (UniProt P11387); test: Inhibition of human topoisomerase 1-mediated relaxation of supercoiled pBR322 DNA at 200 uM by agarose gel electrophoresis
Chain of DNA topoisomerase 1 (Homo sapiens) (P11387 whole entry): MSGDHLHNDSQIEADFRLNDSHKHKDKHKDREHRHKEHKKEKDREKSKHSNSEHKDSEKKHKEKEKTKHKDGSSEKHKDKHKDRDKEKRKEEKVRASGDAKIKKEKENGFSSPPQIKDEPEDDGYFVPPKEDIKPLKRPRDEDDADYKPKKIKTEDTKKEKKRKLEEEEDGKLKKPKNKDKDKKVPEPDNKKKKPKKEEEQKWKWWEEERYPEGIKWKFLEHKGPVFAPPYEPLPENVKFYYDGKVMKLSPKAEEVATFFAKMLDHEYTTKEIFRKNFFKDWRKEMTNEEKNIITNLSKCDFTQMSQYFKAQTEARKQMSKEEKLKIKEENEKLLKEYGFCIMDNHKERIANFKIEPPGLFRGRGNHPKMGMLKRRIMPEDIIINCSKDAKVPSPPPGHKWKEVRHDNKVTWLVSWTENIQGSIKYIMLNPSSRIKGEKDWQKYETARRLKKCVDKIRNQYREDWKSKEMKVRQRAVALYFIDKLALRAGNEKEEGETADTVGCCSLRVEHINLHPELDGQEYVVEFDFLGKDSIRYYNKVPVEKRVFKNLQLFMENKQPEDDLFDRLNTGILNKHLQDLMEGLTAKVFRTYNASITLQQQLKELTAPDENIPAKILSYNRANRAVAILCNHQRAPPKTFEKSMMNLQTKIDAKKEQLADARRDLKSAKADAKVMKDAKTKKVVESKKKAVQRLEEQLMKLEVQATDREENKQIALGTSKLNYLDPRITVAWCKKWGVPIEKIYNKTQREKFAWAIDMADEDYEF
Procedure, shortened: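 Supercoiled pBR322 was incubated with 5 units of human topoisomerase I for 30 min at 37 °C in 50 mM Tris-HCl pH 7.8, 50 mM KCl, 10 mM MgCl2, 1 mM DTT, 1 mM EDTA, with drug 0.5–200 µM. Reactions were stopped with SDS and proteinase K, run on 1% agarose at 20 V overnight, stained with ethidium bromide, and bands quantified. Ethidium-containing gels were also run.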

A549 [6] = test: Disruption of tubulin network in human A549 cells assessed as disaggregation of microtubules at 5 uM […]; type: functional, cell-based
LoVo [7] = test: Growth inhibition of human LoVo cells after 72 hrs by MTT assay; type: functional
Procedure, shortened: (§2)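 Growth inhibition by MTT after 72 h incubation. Resistant sublines: LoVoDoxo and MCF-7 MDR were kept in 0.1 µg/mL doxorubicin; CEMVbl-100 was selected against vinblastine. GI50 given as mean ± SEM of three independent experiments. Resistance index is resistant-line GI50 over parental GI50.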

Jurkat [8] = test: Cell cycle arrest in human Jurkat cells assessed as accumulation at G2/M phase at 125 nM after 24 hrs by flow cytometry; type: functional; procedure, shortened: as §1
Jurkat [9] = test: Cell cycle arrest in human Jurkat cells assessed as accumulation at S phase at 62.5 nM after 24 hrs by flow cytometry; type: functional; procedure, shortened: as §1
Jurkat [10] = test: Effect on mitochondrial dysfunction in human Jurkat cells assessed as decrease in 10-N-nonyl-acridine-orange fluorescence intensity after 24 hrs by flow cytometry; type: functional, cell-based
Procedure, shortened: (§3)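 Jurkat cells after 24 h exposure were resuspended in HBSS with hydroethidine (2.5 µM, ROS) or NAO (100 nM, cardiolipin oxidation) for 30 min at 37 °C. Flow cytometry used 488 nm excitation, with emission at 585 nm (HE) or 530 nm (NAO). Mean ± SEM of three experiments.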

Jurkat [11] = test: Cell cycle arrest in human Jurkat cells assessed as accumulation at S phase at 500 nM after 24 hrs by flow cytometry; type: functional; procedure, shortened: as §1
Jurkat [12] = test: Cell cycle arrest in human Jurkat cells assessed as accumulation at G2/M phase at 32 nM after 24 hrs by flow cytometry; type: functional; procedure, shortened: as §1
Jurkat [13] = test: Effect on mitochondrial dysfunction in human Jurkat cells assessed as induction of ROS production after 24 hrs by flow cytometry; type: functional, cell-based; procedure, shortened: as §3
Jurkat [14] = test: Cell cycle arrest in human Jurkat cells assessed as accumulation at G1 phase at 32 nM after 24 hrs by flow cytometry; type: functional; procedure, shortened: as §1
A549 [15] = test: Disruption of tubulin network in human A549 cells assessed as disaggregation of microtubules at 2.5 uM […]; type: functional, cell-based
Jurkat [16] = test: Induction of apoptosis in human Jurkat cells after 24 hrs by flow cytometry; type: functional, cell-based
Procedure, shortened: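 Jurkat cells after 24 h exposure were stained with Annexin V-FITC plus propidium iodide. Flow cytometry used 488 nm excitation, with emission filters at 525 and 585 nm.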

Jurkat [17] = test: Cell cycle arrest in human Jurkat cells at mitosis at 0.5 uM after 24 hrs; type: functional
Procedure, shortened: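 Exponentially growing Jurkat cells were exposed for 24 h, then pelleted at 400g for 5 min. Hypotonic KCl (75 mM, 4 °C) was applied for 20 min, followed by methanol–acetic acid (3:1) fixation and Giemsa staining. 400 cells per treatment were scored microscopically; mitotic index is the fraction with mitotic figures. Three independent experiments, mean ± SEM.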

Jurkat [18] = test: Induction of apoptosis in human Jurkat cells assessed as activation of caspase 9 after 24 hrs by flow cytometry; type: functional, cell-based
Procedure, shortened: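 Jurkat cells were exposed (500 nM) for 24 h, then harvested and incubated in HBSS with cell-permeable FITC-DEVD-fmk (caspase-3) or FITC-[…]-fmk (caspase-9) for 1 h at 37 °C. After washing, cells were read by flow cytometry on FL-1. Results are fold increase over control.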

LoVo [19] = test: Growth inhibition of human doxorubicin-resistant LoVo cells after 72 hrs by MTT assay; type: functional; procedure, shortened: as §2
Jurkat [20] = test: Cell cycle arrest in human Jurkat cells assessed as accumulation at S phase at 32 nM after 24 hrs by flow cytometry; type: functional; procedure, shortened: as §1
Jurkat [21] = test: Cell cycle arrest in human Jurkat cells assessed as accumulation at S phase at 250 nM after 24 hrs by flow cytometry; type: functional; procedure, shortened: as §1
LoVo [22] = test: Resistance index, Ratio of GI50 for human doxorubicin-resistant LoVo cells to GI50 for human LoVo cells; type: functional; procedure, shortened: as §2
Jurkat [23] = test: Cell cycle arrest in human Jurkat cells assessed as accumulation at G1 phase at 62.5 nM after 24 hrs by flow cytometry; type: functional; procedure, shortened: as §1
Jurkat [24] = test: Cell cycle arrest in human Jurkat cells assessed as accumulation at S phase at 125 nM after 24 hrs by flow cytometry; type: functional; procedure, shortened: as §1

Question: What does the source list for COc1ccc2c(c1)[nH]c(=O)c1c3ccccc3cn21?
Answer: Activity (Jurkat [1]): 2.2%; Activity (Jurkat [2]): 43.1%; K (Salmonidae): 2.7 10^5/M; Activity (Jurkat [3]): 0.1%; Activity (Jurkat [4]): Dose-dependent effect; Activity (Tubulin (Sus scrofa)): Active; Activity [5]: Active; Activity (A549 [6]): Active; GI50 (LoVo [7]): 0.13 µM; Activity (Jurkat [8]): 59.2%; Activity (Jurkat [9]): 53.5%; Activity (Jurkat [10]): Active; Activity (Jurkat [11]): 49.1%; Activity (Jurkat [12]): 28.8%; Activity (Jurkat [13]): Active; Activity (Jurkat [14]): 27.1%; Activity (A549 [15]): Active; Activity (Jurkat [16]): Dose-dependent effect; Activity (Jurkat [17]): 50%; Activity (Jurkat [18]): Active; GI50 (LoVo [19]): 0.13 µM; Activity (Jurkat [20]): 44.1%; Activity (Jurkat [21]): 44.2%; RatioGI50 (LoVo [22]): 1; Activity (Jurkat [23]): 3.4%; Activity (Jurkat [24]): 38.6%
